In ChEMBL document CHEMBL1772996, “Bioactive constituents from the roots of Panax japonicus var. major and development of a LC-MS/MS method for distinguishing between natural and artifactual compounds” (J Nat Prod, 2011):
Active and inactive are the calls of the source. The rule behind the calls is not given here.

Assays:
[1] = test system: Neutrophil; assay: Inhibition of fMLP/CB-stimulated superoxide anion generation in human neutrophils; assay type: functional, cell-based
Method in brief: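 Isolated human neutrophils (dextran sedimentation, Ficoll Hypaque, hypotonic lysis; >98% viable) with 0.5 mg/mL ferricytochrome c and 1 mM Ca2+, 37 °C 2 min, compound 5 min; CB 1 μg/mL 3 min, then 100 nM FMLP 10 min; SOD-inhibitable cytochrome c reduction followed continuously at 550 nm with stirring; mean ± S.E.M., n = 3–4; top concentration 30 μM.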

[2] = test system: Neutrophil; assay: Inhibition of fMLP/CB-activated human neutrophil degranulation assessed as inhibition of elastase release using MeO-Suc-Ala-Ala-Pro-Val-p-nitroanilide as a substrate after 5 mins; assay type: functional, cell-based
Method in brief: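 Neutrophils from dextran sedimentation, Ficoll Hypaque centrifugation and hypotonic erythrocyte lysis (>98% viable by trypan blue), held in Ca2+-free HBSS pH 7.4 at 4 °C; 5×10^5/mL cells with 100 μM substrate equilibrated 37 °C 2 min, compound 5 min, then 100 nM FMLP plus 0.5 μg/mL CB; A405 monitored continuously; expressed as % of initial rate in drug-free activated control; mean ± S.E.M., n = 3–4; top concentration 30 μM.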

[3] = test system: KB; assay: Cytotoxicity against human KB cells assessed as growth inhibition after 3 days by sulforhodamine B assay; assay type: functional
[4] = test system: DU-145; assay: Cytotoxicity against human DU145 cells assessed as growth inhibition after 3 days by sulforhodamine B assay; assay type: functional
[5] = test system: A549; assay: Cytotoxicity against human A549 cells assessed as growth inhibition after 3 days by sulforhodamine B assay; assay type: functional, cell-based
[6] = test system: HCT-8; assay: Cytotoxicity against human HCT8 cells assessed as growth inhibition after 3 days by sulforhodamine B assay; assay type: functional, cell-based
[7] = test system: Neutrophil; assay: Inhibition of superoxide anion generation in human neutrophils in response to fMLP/CB
[8] = Inhibition of yeast alpha-glucosidase assessed as p-nitrophenol release after 20 mins by microplate spectrophotometer; design: species or system Saccharomyces cerevisiae

Row | IC50 [1] [µM] | IC50 [2] [µM] | IC50 [7] [µM] | IC50 [8] [µM] | Structure (SMILES) | growth inhibition (GI) [3] | growth inhibition (GI) [4] | growth inhibition (GI) [5] | growth inhibition (GI) [6]
1 | 3.73 | 7.28 | – | – | CCCCOC(=O)[C@H]1O[C@@H](O[C@H]2CC[C@]3(C)[C@H]4CC=C5[C@@H]6CC(C)(C)CC[C@]6(C(=O)O[C@@H]6O[C@H](CO)[C@@H](O)[C@H](O)[C@H]6O)CC[C@@]5(C)[C@]4(C)CC[C@H]3C2(C)C)[C@H](O)[C@@H](O)[C@@H]1O | inactive | inactive | inactive | inactive
2 | 1.56 | 1.87 | – | – | CC1(C)CC[C@]2(C(=O)O[C@@H]3O[C@H](CO)[C@@H](O)[C@H](O)[C@H]3O)CC[C@]3(C)C(=CC[C@@H]4[C@@]5(C)CC[C@H](O[C@@H]6O[C@H](C(=O)O[C@@H]7O[C@H](CO)[C@@H](O)[C@H](O)[C@H]7O)[C@@H](O[C@@H]7O[C@@H](CO)[C@H](O)[C@H]7O)[C@H](O)[C@H]6O)C(C)(C)[C@@H]5CC[C@]43C)[C@@H]2C1 | inactive | inactive | inactive | inactive
3 | 2.88 | 4.76 | – | – | CC1(C)CC[C@]2(C(=O)O[C@@H]3O[C@H](CO)[C@@H](O)[C@H](O)[C@H]3O)CC[C@]3(C)C(=CC[C@@H]4[C@@]5(C)CC[C@H](O[C@@H]6O[C@H](C(=O)O)[C@@H](O)[C@H](O)[C@H]6O)C(C)(C)[C@@H]5CC[C@]43C)[C@@H]2C1 [CHIKUSETSUSAPONIN IVA] | inactive | inactive | inactive | inactive
4 | – | 1.97 | 13.6 | – | COC(=O)[C@H]1O[C@@H](O[C@H]2CC[C@]3(C)[C@H]4CC=C5[C@@H]6CC(C)(C)CC[C@]6(C(=O)O[C@@H]6O[C@H](CO)[C@@H](O)[C@H](O)[C@H]6O)CC[C@@]5(C)[C@]4(C)CC[C@H]3C2(C)C)[C@H](O)[C@@H](O)[C@@H]1O | inactive | inactive | inactive | inactive
5 | 1.37 | 0.75 | – | – | CC1(C)CC[C@]2(C(=O)O)CC[C@]3(C)C(=CC[C@@H]4[C@@]5(C)CC[C@H](O)C(C)(C)[C@@H]5CC[C@]43C)[C@@H]2C1 [OLEANOLIC_ACID] | inactive | inactive | inactive | inactive
6 | 5.26 | 7.75 | – | – | COC(=O)[C@H]1O[C@@H](O[C@H]2CC[C@]3(C)[C@H]4CC=C5[C@@H]6CC(C)(C)CC[C@]6(C(=O)O[C@@H]6O[C@H](CO)[C@@H](O)[C@H](O)[C@H]6O)CC[C@@]5(C)[C@]4(C)CC[C@H]3C2(C)C)[C@H](O[C@H]2OC[C@@H](O)[C@H](O)[C@H]2O)[C@@H](O)[C@@H]1O [PSEUDOGINSENOSIDE RT1 METHYL ESTER] | inactive | inactive | inactive | inactive
7 | – | – | – | 678 | C[C@H]1O[C@H](O[C@H]2[C@H](O)[C@@H](O)[C@@H](O[C@H]3[C@H](O)[C@@H](O)C(O)O[C@@H]3CO)O[C@@H]2CO)[C@H](O)[C@@H](O)[C@@H]1N[C@H]1C=C(CO)[C@@H](O)[C@H](O)[C@H]1O (some centres undefined) [ACARBOSE] | – | – | – | –
8 | 19.4 | 44.5 | – | – | CC1(C)CC[C@]2(C(=O)O[C@@H]3O[C@H](CO)[C@@H](O)[C@H](O)[C@H]3O)CC[C@]3(C)C(=CC[C@@H]4[C@@]5(C)CC[C@H](O[C@@H]6O[C@H](C(=O)O)[C@@H](O)[C@H](O)[C@H]6O[C@H]6OC[C@@H](O)[C@H](O)[C@H]6O)C(C)(C)[C@@H]5CC[C@]43C)[C@@H]2C1 [PSEUDOGINSENOSIDE RT1] | inactive | inactive | inactive | inactive
9 | 2.24 | 1.36 | – | – | CCCCOC(=O)[C@H]1O[C@@H](O[C@H]2CC[C@]3(C)[C@H]4CC=C5[C@@H]6CC(C)(C)CC[C@]6(C(=O)O[C@@H]6O[C@H](CO)[C@@H](O)[C@H](O)[C@H]6O)CC[C@@]5(C)[C@]4(C)CC[C@H]3C2(C)C)[C@H](O)[C@@H](O)[C@@H]1O[C@@H]1O[C@@H](CO)[C@H](O)[C@H]1O [TAIBAIENOSIDE I] | inactive | inactive | inactive | inactive
